Measurements taken from ChEMBL document CHEMBL1126141, “Substituted 4,6-diaminoquinolines as inhibitors of C5a receptor binding” (J Med Chem, 1992).
Values after ≈ are worked out from the molar mass of the structure shown.

Assays:
[1] = molecular target: T1, C5a anaphylatoxin chemotactic receptor 1 (Homo sapiens, UniProt P21730); assay: Ability to inhibit binding of radiolabeled C5a anaphylatoxin to intact membrane bound receptor from human neutrophils.
T1 sequence (P21730 whole entry): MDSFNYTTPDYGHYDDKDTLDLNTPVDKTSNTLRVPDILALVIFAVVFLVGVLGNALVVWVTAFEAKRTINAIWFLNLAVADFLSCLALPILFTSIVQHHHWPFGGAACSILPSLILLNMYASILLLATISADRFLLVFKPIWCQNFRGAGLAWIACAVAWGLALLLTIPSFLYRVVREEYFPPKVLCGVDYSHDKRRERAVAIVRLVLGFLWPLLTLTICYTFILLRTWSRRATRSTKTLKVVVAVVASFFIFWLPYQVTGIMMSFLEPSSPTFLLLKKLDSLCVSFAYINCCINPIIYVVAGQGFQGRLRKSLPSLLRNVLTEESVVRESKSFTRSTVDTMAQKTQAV
Method in brief: (§1)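 Buffer was HBSS with 10 mM pMSF and 0.5% BSA, HEPES pH 7.2. Compounds were added from 1% aqueous DMSO. Filtration used polyethyleneimine-soaked GF filters, read by gamma counting. Nonspecific binding was set with ≥20 ng unlabeled C5a. IC50 came from a four-parameter logistic fit.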

[2] = species: Homo sapiens; assay: Compound was tested for the inhibition of C5a- induced human neutrophil activation; type: functional
Method in brief: (§2)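 Freshly isolated human PMN (Ficoll-Hypaque, erythrocytes lysed with NH4Cl/EDTA/KHCO3), 4×10^5/mL in HBSS. Preincubated with compound or 1% aqueous DMSO 20 min at 37 °C, then cytochalasin B (5 μg/mL final) 5 min. Stimulated 5 min at 37 °C with C5a or fMLF, or no stimulus for nonspecific release. MPO read with dimethoxybenzidine/H2O2 at pH 6.0, azide-quenched at 2 min, A450. Duplicate or triplicate.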

[3] = species: Homo sapiens; assay: Compound was tested for the inhibition of fMLF- induced human neutrophil activation; type: functional; method in brief: as §2
[4] = molecular target: T2, Myeloperoxidase (Homo sapiens, UniProt P05164); assay: Compound was tested for the induction of nonspecific myeloperoxidase (MPO) release; type: functional; method in brief: as §2
T2 sequence (P05164 whole entry): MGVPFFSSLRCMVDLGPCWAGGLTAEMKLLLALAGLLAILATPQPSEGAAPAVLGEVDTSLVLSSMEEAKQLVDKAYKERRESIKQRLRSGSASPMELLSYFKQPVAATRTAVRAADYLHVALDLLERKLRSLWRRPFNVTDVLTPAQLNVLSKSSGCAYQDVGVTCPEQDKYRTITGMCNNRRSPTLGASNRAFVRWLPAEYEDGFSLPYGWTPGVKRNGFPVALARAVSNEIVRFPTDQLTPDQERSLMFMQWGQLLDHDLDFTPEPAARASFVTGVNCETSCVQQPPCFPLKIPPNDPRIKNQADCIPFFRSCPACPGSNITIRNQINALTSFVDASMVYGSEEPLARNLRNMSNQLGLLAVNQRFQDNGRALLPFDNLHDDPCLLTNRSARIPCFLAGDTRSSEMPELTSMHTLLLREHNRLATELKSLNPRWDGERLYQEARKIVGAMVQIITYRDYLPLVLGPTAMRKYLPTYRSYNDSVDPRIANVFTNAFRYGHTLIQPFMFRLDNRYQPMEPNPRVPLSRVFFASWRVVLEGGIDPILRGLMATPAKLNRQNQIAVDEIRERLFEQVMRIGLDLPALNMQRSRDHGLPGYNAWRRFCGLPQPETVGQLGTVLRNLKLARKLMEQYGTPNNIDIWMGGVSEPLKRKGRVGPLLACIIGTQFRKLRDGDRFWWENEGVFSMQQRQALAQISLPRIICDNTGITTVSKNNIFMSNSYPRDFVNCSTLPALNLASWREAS

[5] = molecular target: T1, C5a anaphylatoxin chemotactic receptor 1; assay: Compound was tested for its ability to inhibit binding of radiolabeled C5a anaphylatoxin chemotactic receptor to intact membrane bound receptor from human neutrophils.; insoluble; method in brief: as §1

| Structure (SMILES) | IC50 [1] [µM] | further results |
| --- | --- | --- |
| Cc1cc(NCc2ccccc2)c2cc(NC(=O)C(=O)Nc3ccc4nc(C)cc(NCc5ccccc5)c4c3)ccc2n1 | > 86.1 | – |
| Cc1cc(N)c2cc(NC(=O)CCCCC(=O)Nc3ccc4nc(C)cc(N)c4c3)ccc2n1 | > 110 | – |
| Cc1cc(N)c2cc(NC(=O)C(=O)Nc3ccc4nc(C)cc(N)c4c3)ccc2n1 | 4.99 | EC50 [2]: 4 µg/mL (≈ 9.99 µM) |
| Cc1cc(N)c2cc(NC(=O)/C=C/c3ccccc3C(F)(F)F)ccc2n1 | 24.2 | EC50 [2]: 4 µg/mL (≈ 10.8 µM); EC50 [3]: 4 µg/mL (≈ 10.8 µM) |
| Cc1cc(N)c2cc(C(=O)NCc3ccccc3)ccc2n1 | > 343 | – |
| Cc1ccc2cc(NC(=O)Nc3ccc4nc(C)ccc4c3)ccc2n1 | > 146 | – |
| Cc1cc(N)c2cc(NC(=O)c3ccc4ccccc4c3)ccc2n1 | 91.6 | – |
| CCCC(=O)Nc1ccc2nc(C)cc(N)c2c1 | > 411 | – |
| CCCCCCCCNc1cc(C)nc2ccc(NC(=O)/C=C/c3ccccc3Cl)cc12 | > 222 | – |
| CCCCCCCCNC(=O)c1ccc2nc(C)cc(N)c2c1 | > 319 | – |
| Cc1cc(NCc2ccccc2)c2cc(NC(=O)/C=C/c3ccccc3Cl)ccc2n1 | > 234 | EC50 [2]: < 3 µg/mL; EC50 [3]: < 3 µg/mL; EC50 [4]: 11.7 µM |
| Cc1cc(N)c2cc(NC(=O)/C=C/c3cccc(C(F)(F)F)c3)ccc2n1 | 10.8 | – |
| Cc1cc(NCc2ccccc2)c2cc(N)ccc2n1 | > 380 | – |
| Cc1cc(N)c2cc(NC(=O)/C=C/c3ccccc3Cl)ccc2n1 | 35.5 | EC50 [2]: 4 µg/mL (≈ 11.8 µM); EC50 [3]: 5 µg/mL (≈ 14.8 µM) |
| COc1cc(C)nc2ccc(NC(=O)/C=C/c3ccccc3Cl)cc12 | > 142 | – |
| Cc1cc(N)c2cc(NC(=O)CCCCCCCCC(=O)Nc3ccc4nc(C)cc(N)c4c3)ccc2n1 | > 97.5 | – |
| Cc1cc(N)c2cc(NC(=O)/C=C/c3c(F)c(F)c(F)c(F)c3F)ccc2n1 | – | IC50 [5]: Not Active |
| Cc1cc(N)c2cc(NC(=O)CC(=O)Nc3ccc4nc(C)cc(N)c4c3)ccc2n1 | 43.4 | – |
| Cc1cc(N)c2cc(NC(=O)/C=C/c3ccc(C(F)(F)F)cc3)ccc2n1 | 18.8 | – |
| Cc1cc(N)c2cc(NC(=O)c3ccccc3)ccc2n1 | > 361 | – |
| Cc1cc(N)c2cc(N)ccc2n1 | > 577 | – |
| Cc1cc(N)c2cc(NC(=O)/C=C/c3c(Cl)cccc3Cl)ccc2n1 | 21.5 | EC50 [2]: 4 µg/mL (≈ 10.7 µM); EC50 [3]: 4 µg/mL (≈ 10.7 µM) |
| Cc1cc(N)c2cc(NC(=O)/C=C/c3ccccc3)ccc2n1 | 98.9 | – |
| Cc1cc(N)c2cc(NC(=O)CCc3ccccc3)ccc2n1 | > 327 | – |
| CCCCCCCC(=O)Nc1ccc2nc(C)cc(N)c2c1 | 100 | – |
| Cc1cc(NCc2ccccc2)c2cc(NC(=O)/C=C/c3ccccc3C(F)(F)F)ccc2n1 | > 217 | – |
| Cc1cc(N)c2cc(NC(=O)Nc3ccc4nc(C)cc(N)c4c3)ccc2n1 [AMINOQUINURIDE] | 8.86 | EC50 [2]: 15 µg/mL (≈ 40.3 µM) |
